≈ marks a conversion by molar mass, not a printed value.
Key:
WIL2 [1] = assay: Growth inhibitory activity against human lymphoblastoid W1L2 cell line; assay type: functional, cell-based
Summary of the method: (§1)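 IC50 read by cell counting. For the folate-rescue arm, W1L2 medium carried 10 μM thymidine plus 50 μM hypoxanthine. Values are mean ± SD or individual results.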

WIL2 [2] = assay: Growth inhibitory activity against human lymphoblastoid W1L2 cell line in presence of 10 uM thymidine/50 uM hypoxanthine; assay type: functional, cell-based; summary of the method: as §1
[3] = Growth inhibitory activity against human lymphoblastoid W1L2:R865 cell line; assay type: functional, cell-based; summary of the method: as §1
[4] = Solubility at pH 6.0 was determined; assay type: physicochemical; conditions: buffer
Summary of the method: (§2)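 About 2 mg solid shaken 18 h at 25 °C in the dark, then settled 30 min. pH rechecked (±0.2, readjusted, then 60 min re-equilibration). Centrifuged 1000g 15 min, 0.2 μm filtered, diluted 1:1 with MeCN. Assayed by RP18 HPLC, UV 295 nm, against a 3-point standard curve.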

[5] = Solubility at pH 7.4 was determined; assay type: physicochemical; conditions: buffer; summary of the method: as §2
[6] = Solubility at pH 6.0; assay type: physicochemical; conditions: buffer; summary of the method: as §2
[7] = Solubility at pH 7.4; assay type: physicochemical; conditions: buffer; summary of the method: as §2
Proteasome = assay: Chymotryptic inhibitory activity against 26S proteasome; assay type: functional, subcellular

| SMILES | IC50 (WIL2 [1]) [nM] | IC50 (WIL2 [2]) [nM] | IC50 [3] [nM] | solubility [4] [µM] | solubility [5] [µM] | solubility [6] [µM] | solubility [7] [µM] | IC50 (Proteasome) [nM] |
| --- | --- | --- | --- | --- | --- | --- | --- | --- |
| C#CCN(Cc1cc2c(=O)n(C)c(CN3CCC[C@H]3C(=O)OC)nc2cc1Cl)c1ccc(C(=O)NCc2cccnc2)cc1 | 18 | 14 | 24000 | – | – | – | – | – |
| C#CCN(Cc1cc2c(=O)n(C)c(CN3CCN(c4ccccc4)CC3)nc2cc1Cl)c1ccc(C(=O)NCc2cccnc2)cc1 | 7.2 | 5.4 | 940 | 23 (≈ 14.9 µg/mL) | 5 (≈ 3.23 µg/mL) | – | – | – |
| C#CCN(Cc1cc2c(=O)n(CC(=O)N3CCCCC3)c(CN3CCCCC3)nc2cc1Cl)c1ccc(C(=O)NCc2cccnc2)cc1 | 8.4 | 7.4 | > 50000 | – | – | – | – | – |
| C#CCN(Cc1cc2c(=O)n(C)c(CN3CCCCC3)nc2cc1Cl)c1ccc(C(=O)NCc2cccnc2)cc1 | 0.8 | 0.78 | 14000 | – | – | – | – | – |
| C#CCN(Cc1cc2c(=O)n(C)c(CN3CCOCC3)nc2cc1Cl)c1ccc(C(=O)NCc2cccnc2)cc1 | 2 | 2 | 19000 | 3 (≈ 1.71 µg/mL) | 2 (≈ 1.14 µg/mL) | – | – | – |
| C#CCN(Cc1cc2c(=O)n(C)c(CN3CCCCC3)nc2cc1Cl)c1ccc(C(=O)NCCCn2cncn2)cc1 | 840 | 800 | 20000 | 80 (≈ 47 µg/mL) | 6 (≈ 3.52 µg/mL) | – | – | – |
| C#CCN(Cc1cc2c(O)nc(C)nc2cc1Br)c1ccc(C(=O)NCc2cccnc2)cc1 | 2.8 | 2.2 | 610 | – | – | < 1 | 2.3 (≈ 1.19 µg/mL) | – |
| C#CCN(Cc1cc2c(=O)n(CC(=O)OC)c(CN3CCCCC3)nc2cc1Cl)c1ccc(C(=O)NCc2cccnc2)cc1 | 11 | 9.6 | 23000 | – | – | – | – | – |
| C#CCN(Cc1cc2c(=O)n(C)c(CN3CCN(CCO)CC3)nc2cc1Cl)c1ccc(C(=O)NCc2cccnc2)cc1 | 7 | 7.1 | 22000 | 992 (≈ 609 µg/mL) | 75 (≈ 46.1 µg/mL) | – | – | – |
| C#CCN(Cc1cc2c(=O)n(C)c(CN3CCN(CC)CC3)nc2cc1Cl)c1ccc(C(=O)NCc2cccnc2)cc1 | 0.78 | 0.78 | 22000 | 1760 (≈ 1060 µg/mL) | 286 (≈ 171 µg/mL) | – | – | – |
| C#CCN(Cc1cc2c(=O)n(C)c(CN3CCCC3)nc2cc1Cl)c1ccc(C(=O)NCc2cccnc2)cc1 | 0.7 | 0.76 | 24000 | – | – | – | – | – |
| C#CCN(Cc1cc2c(=O)n(CC(=O)N(CC)CC)c(CN3CCCCC3)nc2cc1Cl)c1ccc(C(=O)NCc2cccnc2)cc1 | 9.4 | 8.4 | 19000 | 2 (≈ 1.34 µg/mL) | 2 (≈ 1.34 µg/mL) | – | – | – |
| C#CCN(Cc1cc2c(=O)n(C)c(CN3CCN(C)CC3)nc2cc1Cl)c1ccc(C(=O)NCCCn2ccnc2)cc1 | 2.1 | 2.3 | 18000 | 934 (≈ 561 µg/mL) | 96 (≈ 57.7 µg/mL) | – | – | – |
| C#CCN(Cc1cc2c(=O)n(C)c(CN3CCC(O)CC3)nc2cc1Cl)c1ccc(C(=O)NCc2cccnc2)cc1 | 0.72 | 0.7 | 18000 | 2 (≈ 1.17 µg/mL) | 0.5 (≈ 0.293 µg/mL) | – | – | – |
| C#CCN(Cc1cc2c(=O)n(C)c(CN(CC)CC)nc2cc1Cl)c1ccc(C(=O)NCc2cccnc2)cc1 | 0.71 | 0.73 | > 50000 | – | – | – | – | – |
| C#CCN(Cc1cc2c(=O)n(C)c(CN3CCN(C)CC3)nc2cc1Cl)c1ccc(C(=O)NCc2cccnc2)cc1 | 0.49 | 0.32 | 13000 | 636 (≈ 372 µg/mL) | 146 (≈ 85.3 µg/mL) | – | – | 3000 |
